In ChEMBL document CHEMBL1155372, “Design and synthesis of novel deoxybenzoin derivatives as FabH inhibitors and anti-inflammatory agents” (Bioorg Med Chem Lett, 2010):
≈ marks a conversion by molar mass, not a printed value. Calls of active or inactive are those of the source. The rule behind the calls is not given here.

Key:
[1] = test system: Escherichia coli; experiment: Antibacterial activity against Escherichia coli ATCC 35218; assay type: functional
[2] = test system: Bacillus subtilis; experiment: Antibacterial activity against Bacillus subtilis ATCC 6633; assay type: functional
[3] = test system: Aspergillus niger; experiment: Antifungal activity against Aspergillus niger ATCC 16404; assay type: functional
[4] = test system: Pseudomonas aeruginosa; experiment: Antibacterial activity against Pseudomonas aeruginosa ATCC 2785; assay type: functional
[5] = test system: Staphylococcus aureus; experiment: Antibacterial activity against Staphylococcus aureus ATCC 6538; assay type: functional
[6] = test system: Candida albicans; experiment: Antifungal activity against Candida albicans ATCC 10231; assay type: functional
[7] = test system: Trichophyton rubrum; experiment: Antifungal activity against Trichophyton rubrum ATCC 10218
[8] = Inhibition of Escherichia coli FabH expressed after 25 mins by liquid scintillation counting
[9] = test system: AGS; experiment: Inhibition of Escherichia coli-stimulated IL-8 production in human AGS cells at 15 to 60 umol/L after 12 hrs by ELISA; assay type: functional, cell-based
Summary of the method: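 AGS gastric mucosal cells stimulated with Escherichia coli water extract to induce IL-8 production, with agent added at 15, 30 and 60 μmol L⁻¹. IL-8 released was measured in pg mL⁻¹ and compared with extract-stimulated control. Values are means ± SEM of 3–5 experiments.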

[10] = test system: AGS; experiment: Cytotoxicity against human AGS cells at 15 to 60 umol/L after 48 hrs by MTT assay; assay type: cell-based
Summary of the method: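 AGS gastric cells incubated with test agent at serial concentrations of 15, 30 and 60 μmol L⁻¹. Viability read by MTT assay 48 h later. Values are means ± SEM of 4–6 experiments.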

| SMILES | MIC [1] [µg/mL] | MIC [2] [µg/mL] | MIC [3] [µg/mL] | MIC [4] [µg/mL] | MIC [5] [µg/mL] | MIC [6] [µg/mL] | MIC [7] [µg/mL] | IC50 [8] [µM] | inhibition [9] | Activity [10] |
| --- | --- | --- | --- | --- | --- | --- | --- | --- | --- | --- |
| O=C(Cc1ccc(Cl)cc1)c1ccc(O)c(O)c1 |  |  | > 50 |  |  | > 50 | > 50 |  |  |  |
| Oc1ccc(/C(Cc2ccc(Cl)cc2)=N\c2ccc(Br)cc2)c(O)c1 | 3.12 (≈ 7.5 µM) | 12.5 (≈ 30 µM) | > 50 | 3.12 (≈ 7.5 µM) | 25 (≈ 60 µM) | > 50 | > 50 | 9.1 |  |  |
| Oc1ccc(/C(Cc2ccc(F)cc2)=N\c2ccc(Br)cc2)cc1O | 12.5 (≈ 31.2 µM) | 25 (≈ 62.5 µM) | > 50 | 25 (≈ 62.5 µM) | 50 (≈ 125 µM) | > 50 | > 50 |  |  |  |
| O=[N+]([O-])c1ccc(/N=C(/Cc2ccc(Cl)cc2)c2ccc(O)cc2O)cc1 | 6.25 (≈ 16.3 µM) | 25 (≈ 65.3 µM) | > 50 | 6.25 (≈ 16.3 µM) | 12.5 (≈ 32.7 µM) | > 50 | > 50 | 8.7 |  |  |
| Cc1ccc(/N=C(/Cc2ccc(F)cc2)c2ccc(O)c(O)c2O)cc1 | 50 (≈ 142 µM) | 50 (≈ 142 µM) | > 50 | 50 (≈ 142 µM) | 50 (≈ 142 µM) | > 50 | > 50 |  | inactive |  |
| Oc1ccc(/C(Cc2ccc(Cl)cc2)=N\c2ccc(Cl)cc2)c(O)c1 | 0.78 (≈ 2.1 µM) | 25 (≈ 67.2 µM) | > 50 | 1.56 (≈ 4.2 µM) | 25 (≈ 67.2 µM) | > 50 | > 50 | 1.8 |  | Non-toxic |
| Cc1ccc(/N=C(/Cc2ccc(Cl)cc2)c2ccc(O)c(O)c2)cc1 | 25 (≈ 71.1 µM) | 50 (≈ 142 µM) | > 50 | 50 (≈ 142 µM) | 50 (≈ 142 µM) | > 50 | > 50 |  |  |  |
| Cc1ccc(/N=C(/Cc2ccc(Cl)cc2)c2ccc(O)c(O)c2O)cc1 | 50 (≈ 136 µM) | 25 (≈ 68 µM) | > 50 | 50 (≈ 136 µM) | 25 (≈ 68 µM) | > 50 | > 50 |  |  |  |
| Cc1ccc(/N=C(/Cc2ccc(F)cc2)c2ccc(O)cc2O)cc1 | 25 (≈ 74.5 µM) | 25 (≈ 74.5 µM) | > 50 | 25 (≈ 74.5 µM) | 25 (≈ 74.5 µM) | > 50 | > 50 | 35.3 |  |  |
| Oc1ccc(/N=C(/Cc2ccc(Cl)cc2)c2ccc(O)c(O)c2O)cc1 | 25 (≈ 67.6 µM) | 50 (≈ 135 µM) | > 50 | 50 (≈ 135 µM) | 25 (≈ 67.6 µM) | > 50 | > 50 |  |  |  |
| O=[N+]([O-])c1ccc(/N=C(/Cc2ccc(F)cc2)c2ccc(O)c(O)c2)cc1 | 25 (≈ 68.2 µM) | 50 (≈ 136 µM) | > 50 | 25 (≈ 68.2 µM) | 50 (≈ 136 µM) | > 50 | > 50 |  |  |  |
| O=[N+]([O-])c1ccc(/N=C(/Cc2ccc(F)cc2)c2ccc(O)c(O)c2O)cc1 | 25 (≈ 65.4 µM) | 50 (≈ 131 µM) | > 50 | 25 (≈ 65.4 µM) | 25 (≈ 65.4 µM) | > 50 | > 50 |  |  |  |
| Oc1ccc(/N=C(/Cc2ccc(F)cc2)c2ccc(O)cc2O)cc1 | 12.5 (≈ 37.1 µM) | 50 (≈ 148 µM) | > 50 | 25 (≈ 74.1 µM) | 25 (≈ 74.1 µM) | > 50 | > 50 |  |  |  |
| Oc1ccc(/N=C(/Cc2ccc(Cl)cc2)c2ccc(O)cc2O)cc1 | 6.25 (≈ 17.7 µM) | 25 (≈ 70.7 µM) | > 50 | 12.5 (≈ 35.3 µM) | > 50 | > 50 | > 50 | 20.5 |  |  |
| Oc1ccc(/C(Cc2ccc(Cl)cc2)=N\c2ccc(Br)cc2)cc1O | 12.5 (≈ 30 µM) | 25 (≈ 60 µM) | > 50 | 12.5 (≈ 30 µM) | 25 (≈ 60 µM) | > 50 | > 50 |  |  |  |
| NC[C@H]1O[C@H](O[C@H]2[C@H](O)[C@@H](O[C@H]3O[C@H](CO)[C@@H](O)[C@H](N)[C@H]3O)[C@H](N)C[C@@H]2N)[C@H](N)[C@@H](O)[C@@H]1O [BEKANAMYCIN] | 3.12 (≈ 6.46 µM) | 0.39 (≈ 0.807 µM) |  | 3.12 (≈ 6.46 µM) | 1.56 (≈ 3.23 µM) |  |  |  |  |  |
| Oc1ccc(/C(Cc2ccc(F)cc2)=N\c2ccc(Cl)cc2)c(O)c1 | 1.56 (≈ 4.39 µM) | 50 (≈ 141 µM) | > 50 | 1.56 (≈ 4.39 µM) | 50 (≈ 141 µM) | > 50 | > 50 | 3.9 |  |  |
| CC(=O)Oc1ccccc1C(=O)O [ASPIRIN] |  |  |  |  |  |  |  |  | Active | Non-toxic |
| Oc1ccc(/C(Cc2ccc(Cl)cc2)=N\c2ccc(Cl)cc2)cc1O | 6.25 (≈ 16.8 µM) | 50 (≈ 134 µM) | > 50 | 6.25 (≈ 16.8 µM) | 50 (≈ 134 µM) | > 50 | > 50 |  |  |  |
| Oc1ccc(/C(Cc2ccc(Cl)cc2)=N\c2ccc(Br)cc2)c(O)c1O | 12.5 (≈ 28.9 µM) | 50 (≈ 116 µM) | > 50 | 25 (≈ 57.8 µM) | 50 (≈ 116 µM) | > 50 | > 50 |  |  |  |
| Cc1ccc(/N=C(/Cc2ccc(Cl)cc2)c2ccc(O)cc2O)cc1 | 12.5 (≈ 35.5 µM) | 25 (≈ 71.1 µM) | > 50 | 12.5 (≈ 35.5 µM) | 12.5 (≈ 35.5 µM) | > 50 | > 50 | 15.1 |  |  |
| Oc1ccc(/C(Cc2ccc(F)cc2)=N\c2ccc(Cl)cc2)cc1O | 6.25 (≈ 17.6 µM) | 25 (≈ 70.3 µM) | > 50 | 6.25 (≈ 17.6 µM) | 25 (≈ 70.3 µM) | > 50 | > 50 |  |  |  |
| CC1(C)S[C@@H]2[C@H](NC(=O)Cc3ccccc3)C(=O)N2[C@H]1C(=O)O [PENICILLIN G] | 6.25 (≈ 18.7 µM) | 1.56 (≈ 4.67 µM) |  | 6.25 (≈ 18.7 µM) | 1.56 (≈ 4.67 µM) |  |  |  |  |  |
| O=C(Cc1ccc(F)cc1)c1ccc(O)c(O)c1 |  |  | > 50 |  |  | > 50 | > 50 |  |  |  |
| O=C(Cc1ccc(F)cc1)c1ccc(O)cc1O |  |  | > 50 |  |  | > 50 | > 50 |  |  |  |
| Oc1ccc(/C(Cc2ccc(F)cc2)=N\c2ccc(Br)cc2)c(O)c1 | 3.12 (≈ 7.81 µM) | 50 (≈ 125 µM) | > 50 | 6.25 (≈ 15.6 µM) | 50 (≈ 125 µM) | > 50 | > 50 | 8.3 |  |  |

Continued, in another order:

| MIC [1] [µg/mL] | MIC [2] [µg/mL] | MIC [3] [µg/mL] | MIC [4] [µg/mL] | MIC [5] [µg/mL] | MIC [6] [µg/mL] | MIC [7] [µg/mL] | IC50 [8] [µM] | SMILES | inhibition [9] | Activity [10] |
| --- | --- | --- | --- | --- | --- | --- | --- | --- | --- | --- |
| 12.5 (≈ 33.6 µM) | 50 (≈ 134 µM) | > 50 | 12.5 (≈ 33.6 µM) | 50 (≈ 134 µM) | > 50 | > 50 |  | Oc1ccc(/C(Cc2ccc(F)cc2)=N\c2ccc(Cl)cc2)c(O)c1O |  |  |
| 25 (≈ 70.7 µM) | 50 (≈ 141 µM) | > 50 | 50 (≈ 141 µM) | 50 (≈ 141 µM) | > 50 | > 50 |  | Oc1ccc(/N=C(/Cc2ccc(Cl)cc2)c2ccc(O)c(O)c2)cc1 |  |  |
| 50 (≈ 148 µM) | 25 (≈ 74.1 µM) | > 50 | 50 (≈ 148 µM) | 50 (≈ 148 µM) | > 50 | > 50 |  | Oc1ccc(/N=C(/Cc2ccc(F)cc2)c2ccc(O)c(O)c2)cc1 |  |  |
|  |  | > 50 |  |  | > 50 | > 50 |  | O=C(Cc1ccc(F)cc1)c1ccc(O)c(O)c1O |  |  |
| 50 (≈ 125 µM) | 50 (≈ 125 µM) | > 50 | 50 (≈ 125 µM) | 50 (≈ 125 µM) | > 50 | > 50 |  | O=[N+]([O-])c1ccc(/N=C(/Cc2ccc(Cl)cc2)c2ccc(O)c(O)c2O)cc1 |  |  |
|  |  | > 50 |  |  | > 50 | > 50 |  | O=C(Cc1ccc(Cl)cc1)c1ccc(O)c(O)c1O |  |  |
| 25 (≈ 65.3 µM) | 25 (≈ 65.3 µM) | > 50 | 25 (≈ 65.3 µM) | 12.5 (≈ 32.7 µM) | > 50 | > 50 |  | O=[N+]([O-])c1ccc(/N=C(/Cc2ccc(Cl)cc2)c2ccc(O)c(O)c2)cc1 |  |  |
| 25 (≈ 74.5 µM) | 25 (≈ 74.5 µM) | > 50 | 50 (≈ 149 µM) | 12.5 (≈ 37.3 µM) | > 50 | > 50 |  | Cc1ccc(/N=C(/Cc2ccc(F)cc2)c2ccc(O)c(O)c2)cc1 |  |  |
| 6.25 (≈ 17.1 µM) | 50 (≈ 136 µM) | > 50 | 12.5 (≈ 34.1 µM) | 50 (≈ 136 µM) | > 50 | > 50 | 28.7 | O=[N+]([O-])c1ccc(/N=C(/Cc2ccc(F)cc2)c2ccc(O)cc2O)cc1 |  |  |
| 25 (≈ 70.8 µM) | 50 (≈ 142 µM) | > 50 | 50 (≈ 142 µM) | 50 (≈ 142 µM) | > 50 | > 50 | 63.4 | Oc1ccc(/N=C(/Cc2ccc(F)cc2)c2ccc(O)c(O)c2O)cc1 |  |  |
| 12.5 (≈ 32.2 µM) | 50 (≈ 129 µM) | > 50 | 25 (≈ 64.4 µM) | 50 (≈ 129 µM) | > 50 | > 50 |  | Oc1ccc(/C(Cc2ccc(Cl)cc2)=N\c2ccc(Cl)cc2)c(O)c1O |  |  |
|  |  | > 50 |  |  | > 50 | > 50 |  | O=C(Cc1ccc(Cl)cc1)c1ccc(O)cc1O |  |  |
| 25 (≈ 60.1 µM) | 25 (≈ 60.1 µM) | > 50 | 25 (≈ 60.1 µM) | 25 (≈ 60.1 µM) | > 50 | > 50 |  | Oc1ccc(/C(Cc2ccc(F)cc2)=N\c2ccc(Br)cc2)c(O)c1O |  |  |
